Assay [1] can be described thus: Antibiotic activity against Micrococcus luteus (ATCC 9341 strain). It is filed as functional. In short, it runs like this:
(§1)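 Peptides at 0.3 mM incubated with purified IPNS in Tris-HCl pH 8.0 containing KCl, MgSO4, FeSO4, ascorbate and DTT, at 25 °C for 2–20 min in quadruplicate, then stopped with ethanol. Samples with and without penicillinase went into wells on M. luteus ATCC 9341 lawns, incubated overnight at 37 °C, and inhibition zones were read. Peptides giving no product were retested for 1 h at 3 mM.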

The subject of assay [2] is Micrococcus luteus. Put plainly: In vitro antibiotic activity against Micrococcus luteus(ATCC 9341 stain). In kind it is functional, organism-based. The method in brief: as §1
Assay [3] addresses T1, Isopenicillin N synthase (Penicillium chrysogenum) (UniProt P08703).
T1 sequence (whole entry): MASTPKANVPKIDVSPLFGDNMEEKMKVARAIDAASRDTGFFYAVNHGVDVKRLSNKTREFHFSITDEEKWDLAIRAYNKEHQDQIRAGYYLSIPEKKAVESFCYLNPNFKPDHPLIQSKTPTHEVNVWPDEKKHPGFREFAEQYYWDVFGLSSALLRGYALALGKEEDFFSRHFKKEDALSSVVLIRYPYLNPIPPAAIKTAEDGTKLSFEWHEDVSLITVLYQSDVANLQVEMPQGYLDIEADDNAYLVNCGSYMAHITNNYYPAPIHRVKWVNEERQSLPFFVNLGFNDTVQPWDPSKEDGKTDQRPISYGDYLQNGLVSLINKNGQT
Nature of the assay: Anti-micrococcus luteus activity was tested for inhibition of isopenicillin N synthetase. The following applies: Penicillium chrysogenum (Penicillium notatum). In short, it runs like this:
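Peptide added at a known amount to a standard IPNS reaction mixture with ACV as substrate before starting the reaction with enzyme. Applied to peptides not converted to an anti-M. luteus product. Percent inhibition derived from the ratio of reaction rates with and without the peptide.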

Results on 38 molecules are retold here after ChEMBL document CHEMBL1126293, “Substrate specificity of isopenicillin N synthase” (J Med Chem, 1992).

As for `N[C@@H](CCCC(=O)NC(CSSCC(NC(=O)CCC[C@H](N)C(=O)O)C(=O)N[C@H](CC1CNc2ccccc21)C(=O)O)C(=O)N[C@H](CC1CNc2ccccc21)C(=O)O)C(=O)O` (stereo partly drawn), in assay [1], the Antibiotic activity result is “No activity”.

Regarding `N[C@@H](CCCC(=O)NC(CSSCC(NC(=O)CCC[C@H](N)C(=O)O)C(=O)N[C@H](CC(=O)O)C(=O)O)C(=O)N[C@H](CC(=O)O)C(=O)O)C(=O)O` (stereo partly drawn), the Antibiotic activity result in assay [1] is “No activity”.

Turning to `CC(C)[C@@H](NC(=O)[C@H](CSSC[C@H](NC(=O)CCc1cccc(O)c1)C(=O)N[C@@H](C(=O)O)C(C)C)NC(=O)CCc1cccc(O)c1)C(=O)O`, the Antibiotic activity result in assay [2] is “Yes”. Further, the Activity result in assay [3] was “No activity”.

On to `CC(C)[C@@H](NC(=O)[C@@H]1CSC(C)(C)N1C(=O)CCC[C@H](N)C(=O)O)C(=O)O`, for which the Antibiotic activity entry in assay [1] was “No activity”. The Activity result in assay [3] is “No activity”.

In the case of `CC(C)[C@@H](NC(=O)[C@H](CSSC[C@H](NC(=O)CCCCC(=O)O)C(=O)N[C@@H](C(=O)O)C(C)C)NC(=O)CCCCC(=O)O)C(=O)O`, the Antibiotic activity result in assay [2] is “Yes”.

`N[C@@H](CCCC(=O)NC(CSSCC(NC(=O)CCC[C@H](N)C(=O)O)C(=O)NC1(C(=O)O)CCCC1)C(=O)NC1(C(=O)O)CCCC1)C(=O)O` (stereo partly drawn): the Antibiotic activity entry in assay [1] was “No activity”. Also, the Activity entry in assay [3] is “No activity”.

As to `CC(C)C(NC(=O)C(CS)NC(=O)CCC[C@H](N)C(=O)O)S(=O)(=O)O` (stereo partly drawn), the Antibiotic activity result in assay [1] was “No activity”.

Take `CS(=O)(=O)C[C@@H](NC(=O)C(CSSCC(NC(=O)CCC[C@H](N)C(=O)O)C(=O)N[C@H](CS(C)(=O)=O)C(=O)O)NC(=O)CCC[C@H](N)C(=O)O)C(=O)O` (stereo partly drawn): in assay [1], the Antibiotic activity result is “No activity”.

`N[C@@H](CCCC(=O)NC(CSSCC(NC(=O)CCC[C@H](N)C(=O)O)C(=O)N[C@H](Cc1ccccc1)C(=O)O)C(=O)N[C@H](Cc1ccccc1)C(=O)O)C(=O)O` (stereo partly drawn): the Antibiotic activity entry in assay [1] was “No activity”.

As for `C[S+]([O-])C[C@@H](NC(=O)C(CSSCC(NC(=O)CCC[C@H](N)C(=O)O)C(=O)N[C@H](C[S+](C)[O-])C(=O)O)NC(=O)CCC[C@H](N)C(=O)O)C(=O)O` (stereo partly drawn), the Antibiotic activity result in assay [1] was “No activity”.

For the molecule `CC(C)[C@H](NC(=O)CCC[C@H](N)C(=O)O)C(=O)N[C@@H](C(=O)O)C(C)C`, the Antibiotic activity result in assay [1] is “No activity”.

As to `CC(Cl)[C@@H](NC(=O)C(CSSCC(NC(=O)CCC[C@H](N)C(=O)O)C(=O)N[C@@H](C(=O)O)C(C)Cl)NC(=O)CCC[C@H](N)C(=O)O)C(=O)O` (stereo partly drawn), the Antibiotic activity result in assay [1] was “No activity”. Further, in assay [3], the Activity result is “No activity”.

Turning to `NC(=O)C[C@@H](NC(=O)C(CSSCC(NC(=O)CCC[C@H](N)C(=O)O)C(=O)N[C@H](CC(N)=O)C(=O)O)NC(=O)CCC[C@H](N)C(=O)O)C(=O)O` (stereo partly drawn), the Antibiotic activity result in assay [1] is “No activity”.

`COC(=O)CCCCC(=O)N[C@@H](CSSC[C@H](NC(=O)CCCCC(=O)OC)C(=O)N[C@@H](C(=O)O)C(C)C)C(=O)N[C@@H](C(=O)O)C(C)C`: in assay [2], the Antibiotic activity result is “Yes”.

With `N[C@@H](CCCC(=O)NC(CSSCC(NC(=O)CCC[C@H](N)C(=O)O)C(=O)N[C@H](COCc1ccccc1)C(=O)O)C(=O)N[C@H](COCc1ccccc1)C(=O)O)C(=O)O` (stereo partly drawn), the Antibiotic activity entry in assay [1] is “No activity”. For the same molecule, the Activity result in assay [3] was “No activity”.

Consider `CC(NC(=O)CCC[C@H](N)C(=O)O)C(=O)N[C@@H](C(=O)O)C(C)(C)S` (stereo partly drawn), for which the Activity result in assay [3] was “No activity”.

As for `C=CC[C@H](NC(=O)CCC[C@H](N)C(=O)O)C(=O)N[C@@H](C(=O)O)C(C)C`, the Antibiotic activity entry in assay [1] is “No activity”. Besides, the Activity result in assay [3] was “No activity”.

On to `N[C@@H](CCCC(=O)NC(CSSCC(NC(=O)CCC[C@H](N)C(=O)O)C(=O)N[C@@H](C(=O)O)C1CCCCC1)C(=O)N[C@@H](C(=O)O)C1CCCCC1)C(=O)O` (stereo partly drawn), for which the Antibiotic activity result in assay [1] is “No activity”. Besides, the Activity entry in assay [3] is “No activity”.

For `CC(C)[C@@H](NC(=O)[C@H](CSSC[C@H](NC(=O)COc1ccccc1)C(=O)N[C@@H](C(=O)O)C(C)C)NC(=O)COc1ccccc1)C(=O)O`, the Antibiotic activity entry in assay [2] is “Yes”.

For the molecule `CC(C)[C@@H](NC(=O)[C@H](CS)NC(=O)CC[C@H](N)C(=O)O)C(=O)O`, the Antibiotic activity entry in assay [1] is “No activity”. In addition, the Activity entry in assay [3] was “No activity”.

In the case of `N[C@@H](CCCC(=O)N[C@@H](CSSC[C@H](NC(=O)CCC[C@H](N)C(=O)O)C(=O)N[C@H](COCc1ccccc1)C(=O)O)C(=O)N[C@H](COCc1ccccc1)C(=O)O)C(=O)O`, the Antibiotic activity entry in assay [1] was “No activity”. Moreover, the Activity entry in assay [3] is “No activity”.

As to `C=C(NC(=O)CCC[C@H](N)C(=O)O)C(=O)N[C@H](COCc1ccccc1)C(=O)O`, the Antibiotic activity entry in assay [1] was “No activity”. For the same molecule, in assay [3], the Activity result is “No activity”.

In the case of `CC(C)[C@@H](NC(=O)[C@H](Cc1c[nH]cn1)NC(=O)CCC[C@H](N)C(=O)O)C(=O)O`, the Antibiotic activity entry in assay [1] is “No activity”.

With `COCC(COC)[C@H](NC(=O)C(CSSCC(NC(=O)CCC[C@H](N)C(=O)O)C(=O)N[C@H](C(=O)O)C(COC)COC)NC(=O)CCC[C@H](N)C(=O)O)C(=O)O` (stereo partly drawn), the Antibiotic activity result in assay [1] was “No activity”. For the same molecule, in assay [3], the Activity entry was “No activity”.

For `N[C@@H](CCCC(=O)NC(CSSCC(NC(=O)CCC[C@H](N)C(=O)O)C(=O)N[C@@H](Cc1cccs1)C(=O)O)C(=O)N[C@@H](Cc1cccs1)C(=O)O)C(=O)O` (stereo partly drawn), in assay [1], the Antibiotic activity entry was “No activity”.

For the molecule `CC(C)[C@@H](NC(=O)[C@H](CSSC[C@H](NC(=O)[C@@H]1CCCN1C(=O)CN)C(=O)N[C@@H](C(=O)O)C(C)C)NC(=O)[C@@H]1CCCN1C(=O)CN)C(=O)O`, in assay [1], the Antibiotic activity result is “No activity”. In assay [3], the Activity result was “No activity”.

`CC(C)[C@@H](NC(=O)[C@H](CSSC[C@H](NC(=O)Cc1ccccc1)C(=O)N[C@@H](C(=O)O)C(C)C)NC(=O)Cc1ccccc1)C(=O)O`: the Antibiotic activity entry in assay [2] is “Yes”.

For `N[C@@H](CCCC(=O)NC(CSSCC(NC(=O)CCC[C@H](N)C(=O)O)C(=O)N[C@H](Cc1cccs1)C(=O)O)C(=O)N[C@H](Cc1cccs1)C(=O)O)C(=O)O` (stereo partly drawn), in assay [1], the Antibiotic activity result is “No activity”.

With `N[C@@H](CCCC(=O)NC(CSSCC(NC(=O)CCC[C@H](N)C(=O)O)C(=O)N[C@H](CO)C(=O)O)C(=O)N[C@H](CO)C(=O)O)C(=O)O` (stereo partly drawn), the Antibiotic activity entry in assay [2] is “Yes”.

In the case of `CC(C)[C@@H](NC(=O)[C@H](CS)NC(=O)[C@@H](N)CCC(=O)O)C(=O)O`, the Antibiotic activity entry in assay [1] was “No activity”. Besides, the Activity result in assay [3] was “No activity”.

Consider `N[C@@H](CCCC(=O)NC(CSSCC(NC(=O)CCC[C@H](N)C(=O)O)C(=O)NC(Cc1cccs1)C(=O)O)C(=O)NC(Cc1cccs1)C(=O)O)C(=O)O` (stereo partly drawn), for which the Antibiotic activity entry in assay [1] is “No activity”.

Turning to `COCC(COC)[C@@H](NC(=O)C(CSSCC(NC(=O)CCC[C@H](N)C(=O)O)C(=O)N[C@@H](C(=O)O)C(COC)COC)NC(=O)CCC[C@H](N)C(=O)O)C(=O)O` (stereo partly drawn), the Antibiotic activity entry in assay [1] is “No activity”. The Activity entry in assay [3] was “No activity”.

For the molecule `CC(C)[C@@H](NC(=O)[C@H](CCS)NC(=O)CCC[C@H](N)C(=O)O)C(=O)O`, the Antibiotic activity entry in assay [1] is “No activity”.

With `CC(C)[C@@H](NC(=O)[C@H](CSSC[C@H](NC(=O)Cc1cccc(C(=O)O)c1)C(=O)N[C@@H](C(=O)O)C(C)C)NC(=O)Cc1cccc(C(=O)O)c1)C(=O)O`, in assay [2], the Antibiotic activity result was “Yes”.

Regarding `CC(C)[C@@H](NC(=O)[C@H](CS)NC(=O)Cc1ccccc1CN)C(=O)O`, the Antibiotic activity entry in assay [2] was “Yes”.

Take `CSC[C@@H](NC(=O)C(CSSCC(NC(=O)CCC[C@H](N)C(=O)O)C(=O)N[C@H](CSC)C(=O)O)NC(=O)CCC[C@H](N)C(=O)O)C(=O)O` (stereo partly drawn): the Antibiotic activity result in assay [1] is “No activity”.

Consider `CC(C)=C(NC(=O)C(CS)NC(=O)CCC[C@H](N)C(=O)O)C(=O)O` (stereo partly drawn), for which the Antibiotic activity result in assay [1] is “No activity”.

As for `CC(C)[C@@H](NC(=O)[C@H](CSSC[C@H](NC(=O)c1cccc(CC(=O)O)c1)C(=O)N[C@@H](C(=O)O)C(C)C)NC(=O)c1cccc(CC(=O)O)c1)C(=O)O`, the Antibiotic activity entry in assay [1] is “No activity”. For the same molecule, the Activity entry in assay [3] was “No activity”.
